Test results taken from ChEMBL document CHEMBL1123628, “Streptonigrin and lavendamycin partial structures. Probes for the minimum, potent pharmacophore of streptonigrin, lavendamycin, and synthetic quinoline-5,8-diones” (J Med Chem, 1987).
≈ marks a conversion by molar mass, not a printed value.

Experiments:
[1] = test system: Mycolicibacterium smegmatis; test: Antimicrobial activity was determined against Mycobacterium smegmatis ATCC 607; format: functional
Procedure, shortened: (§1)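 MICs (µg/mL) were determined by agar dilution/streak against S. aureus ATCC 13709, E. coli ATCC 9637, S. gallinarum ATCC 9184, K. pneumoniae ATCC 10031, M. smegmatis ATCC 607, P. aeruginosa ATCC 27853 and C. albicans ATCC 10231.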

[2] = test system: Pseudomonas aeruginosa; test: Antimicrobial activity was determined against Pseudomonas aeruginosa ATCC 27853 cells; format: functional; procedure, shortened: as §1
[3] = test system: Salmonella enterica subsp. enterica serovar Gallinarum; test: Antimicrobial activity was determined against Salmonella gallinarum ATCC 9184; format: functional; procedure, shortened: as §1
[4] = test system: B16; test: Cytotoxic activity against mouse melanoma cell culture(B-16); format: functional, cell-based
Procedure, shortened: (§2)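 10^4 B16 or L-1210 (ATCC 219) cells were seeded per well in DMEM with 5% bovine serum and grown 48 h at 37 °C under 5% CO2. Agents from 10 mg/mL stocks in 95% ethanol or DMSO were added as 2× medium, then 48 h more. L-1210 cells were dispersed by pipetting; B16 were detached with 0.01% trypsin/0.1% EDTA for 5 min at 37 °C. Cells were counted by hemocytometer or Coulter counter, and the dose halving the count versus untreated controls was read from the count–concentration plot.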

[5] = test system: Staphylococcus aureus; test: Antimicrobial activity was determined against Staphylococcus aureus ATCC 13709; format: functional; procedure, shortened: as §1
[6] = test system: Candida albicans; test: Antimicrobial activity was determined against Candida albicans ATCC 10231; format: functional; procedure, shortened: as §1
[7] = test system: Escherichia coli; test: Antimicrobial activity was determined against Escherichia coli ATCC 9637; format: functional; procedure, shortened: as §1
[8] = test system: L1210; test: Cytotoxic activity against mouse lymphoblastic leukemia cell culture (L-1210); format: functional, cell-based; procedure, shortened: as §2
[9] = test system: Klebsiella pneumoniae; test: Antimicrobial activity was determined against Klebsiella pneumoniae ATCC 10031; format: functional; procedure, shortened: as §1
[10] = test system: P388; test: Cytotoxic activity against P388 mouse leukemia cell culture (9PS(P388)); format: functional, cell-based
Procedure, shortened: (§3)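 P388 (9PS, NCI-supplied line) and 9KB IC50s (µg/mL) followed NCI cell culture protocols. Samples were run in duplicate, and growth was compared with untreated controls. IC50 was extrapolated from a least-squares fit of the dose–response curve.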

[11] = test system: Epidermoid carcinoma cell line; test: Cytotoxic activity against human epidermoid carcinoma of the nasopharynx (9KB); format: functional, cell-based; procedure, shortened: as §3
[12] = test system: B16; test: Cytotoxicity against mouse melanoma cell culture(B-16); format: functional, cell-based; procedure, shortened: as §2
[13] = test system: Epidermoid carcinoma cell line; test: Cytotoxicity against human epidermoid carcinoma of the nasopharynx (9KB); format: functional, cell-based; procedure, shortened: as §3
[14] = test system: CCRF-CEM; test: Cytotoxicity against human lymphoblastic leukemia cell culture (CCRF-CEM); format: functional, cell-based
[15] = test system: L1210; test: Cytotoxicity against mouse lymphoblastic leukemia cell culture (L-1210); format: functional, cell-based; procedure, shortened: as §2
[16] = test system: P388; test: Cytotoxicity against P388 mouse leukemia cell culture (9PS(P388)); format: functional, cell-based; procedure, shortened: as §3
[17] = test system: CCRF-CEM; test: Cytotoxic activity against human lymphoblastic leukemia cell culture (CCRF-CEM); format: functional, cell-based

| Structure (SMILES) | MIC [1] | MIC [2] | MIC [3] | IC50 [4] | MIC [5] | MIC [6] | MIC [7] | IC50 [8] | MIC [9] | IC50 [10] | IC50 [11] | IC50 [12] | IC50 [13] | IC50 [14] | IC50 [15] | IC50 [16] | IC50 [17] |
| --- | --- | --- | --- | --- | --- | --- | --- | --- | --- | --- | --- | --- | --- | --- | --- | --- | --- |
| COC(=O)c1nc(C(C)=O)c2[nH]c3ccccc3c2c1C | > 50 µg/mL | > 50 µg/mL | > 50 µg/mL | > 25 µg/mL | > 50 µg/mL | > 50 µg/mL | > 50 µg/mL | > 25 µg/mL | > 50 µg/mL | – | – | – | – | – | – | – | – |
| COC(=O)c1nc(C(=O)OC)c(N)c(-c2ccc(OC)c(OC)c2O)c1C | > 50 µg/mL | > 50 µg/mL | > 50 µg/mL | > 20 µg/mL | > 50 µg/mL | > 50 µg/mL | > 50 µg/mL | > 20 µg/mL | > 50 µg/mL | > 10 µg/mL | > 10 µg/mL | – | – | – | – | – | – |
| COC(=O)c1nc(-c2ccc3c(n2)C(=O)C(=N)C(OC)=C3O)c(N)c(-c2ccc(OC)c(OC)c2O)c1C | > 100 µg/mL | > 100 µg/mL | > 100 µg/mL | – | > 100 µg/mL | > 100 µg/mL | > 100 µg/mL | – | > 100 µg/mL | – | – | 1.5 µg/mL (≈ 2.88 µM) | 0.53 µg/mL (≈ 1.02 µM) | 0.017 µg/mL (≈ 0.0327 µM) | 3.1 µg/mL (≈ 5.96 µM) | 0.26 µg/mL (≈ 0.5 µM) | – |
| COC(=O)c1cccc(-c2ccc3c(n2)C(=O)C(=N)C=C3O)n1 | 6.25 µg/mL (≈ 20.2 µM) | > 50 µg/mL | > 50 µg/mL | 0.9 µg/mL (≈ 2.91 µM) | 6.25 µg/mL (≈ 20.2 µM) | > 50 µg/mL | > 50 µg/mL | 0.4 µg/mL (≈ 1.29 µM) | 50 µg/mL (≈ 162 µM) | 3.9 µg/mL (≈ 12.6 µM) | 0.17 µg/mL (≈ 0.55 µM) | – | – | – | – | – | 0.1 µg/mL (≈ 0.323 µM) |
| COC1=C(N)C(=O)c2ncccc2C1=O | 50 µg/mL (≈ 245 µM) | > 100 µg/mL | > 50 µg/mL | 1.2 µg/mL (≈ 5.88 µM) | 6.25 µg/mL (≈ 30.6 µM) | 50 µg/mL (≈ 245 µM) | > 50 µg/mL | 1 µg/mL (≈ 4.9 µM) | 50 µg/mL (≈ 245 µM) | 0.22 µg/mL (≈ 1.08 µM) | 1.9 µg/mL (≈ 9.31 µM) | – | – | – | – | – | 0.2 µg/mL (≈ 0.98 µM) |
| COC(=O)c1[nH]c(-c2ccc3c(n2)C(=O)C(=N)C=C3O)c2nc3ccccc3c-2c1C | – | – | – | – | – | – | – | – | – | – | – | 3.1 µg/mL (≈ 7.52 µM) | – | – | 2.2 µg/mL (≈ 5.33 µM) | – | – |
| COC1=C(N)C(=O)c2nc(-c3nc(C(=O)O)c(C)c(-c4ccc(OC)c(OC)c4O)c3N)ccc2C1=O [STREPTONIGRIN] | 1.56 µg/mL (≈ 3.08 µM) | 6.25 µg/mL (≈ 12.3 µM) | 1.56 µg/mL (≈ 3.08 µM) | – | < 0.1 µg/mL | 12.5 µg/mL (≈ 24.7 µM) | 6.25 µg/mL (≈ 12.3 µM) | – | 0.1 µg/mL (≈ 0.197 µM) | – | – | 0.48 µg/mL (≈ 0.948 µM) | 0.0025 µg/mL (≈ 0.00494 µM) | 0.00017 µg/mL (≈ 0.000336 µM) | 0.61 µg/mL (≈ 1.2 µM) | 0.045 µg/mL (≈ 0.0889 µM) | – |
| NC1=CC(=O)c2ccc(-c3cccc(C(=O)O)n3)nc2C1=O | > 50 µg/mL | > 50 µg/mL | > 50 µg/mL | – | > 50 µg/mL | > 50 µg/mL | > 50 µg/mL | – | > 50 µg/mL | – | – | > 20 µg/mL | > 10 µg/mL | 2.1 µg/mL (≈ 7.11 µM) | > 20 µg/mL | > 10 µg/mL | – |
| NC1=CC(=O)c2ccc(-c3cc(C(=O)O)ccc3N)nc2C1=O | > 50 µg/mL | > 50 µg/mL | > 50 µg/mL | > 20 µg/mL | > 50 µg/mL | > 50 µg/mL | > 50 µg/mL | > 20 µg/mL | > 50 µg/mL | 5 µg/mL (≈ 16.2 µM) | > 10 µg/mL | – | – | – | – | – | 14.6 µg/mL (≈ 47.2 µM) |
| NC1=CC(=O)c2cccnc2C1=O | 12.5 µg/mL (≈ 71.8 µM) | > 100 µg/mL | 50 µg/mL (≈ 287 µM) | 0.4 µg/mL (≈ 2.3 µM) | 12.5 µg/mL (≈ 71.8 µM) | 50 µg/mL (≈ 287 µM) | 50 µg/mL (≈ 287 µM) | – | 50 µg/mL (≈ 287 µM) | 0.19 µg/mL (≈ 1.09 µM) | 0.74 µg/mL (≈ 4.25 µM) | – | – | – | – | – | 0.3 µg/mL (≈ 1.72 µM) |
| COC1=C(N)C(=O)c2nc(-c3ccccn3)ccc2C1=O | 1.56 µg/mL (≈ 5.55 µM) | > 100 µg/mL | > 100 µg/mL | 0.45 µg/mL (≈ 1.6 µM) | 1.56 µg/mL (≈ 5.55 µM) | 3.12 µg/mL (≈ 11.1 µM) | > 100 µg/mL | 0.3 µg/mL (≈ 1.07 µM) | 25 µg/mL (≈ 88.9 µM) | 0.034 µg/mL (≈ 0.121 µM) | 0.33 µg/mL (≈ 1.17 µM) | – | – | – | – | – | 0.5 µg/mL (≈ 1.78 µM) |
| COC(=O)c1ccc(N)c(-c2ccc3c(n2)C(=O)C(=N)C=C3O)c1 | > 50 µg/mL | > 50 µg/mL | > 50 µg/mL | 0.4 µg/mL (≈ 1.24 µM) | > 50 µg/mL | > 50 µg/mL | > 50 µg/mL | 0.6 µg/mL (≈ 1.86 µM) | > 50 µg/mL | 0.2 µg/mL (≈ 0.619 µM) | 2.7 µg/mL (≈ 8.35 µM) | – | – | – | – | – | 0.4 µg/mL (≈ 1.24 µM) |
| COC(=O)c1[nH]c(C(=O)OC)c(C)c2c3ccccc3nc1-2 | > 50 µg/mL | > 50 µg/mL | > 50 µg/mL | > 25 µg/mL | > 50 µg/mL | > 50 µg/mL | > 50 µg/mL | > 25 µg/mL | > 50 µg/mL | – | – | – | – | – | – | – | 16.8 µg/mL (≈ 56.3 µM) |
| NC1=CC(=O)c2ccc(-c3ccccn3)nc2C1=O | 0.78 µg/mL (≈ 3.1 µM) | > 100 µg/mL | 100 µg/mL (≈ 398 µM) | 0.26 µg/mL (≈ 1.03 µM) | 3.12 µg/mL (≈ 12.4 µM) | 50 µg/mL (≈ 199 µM) | > 100 µg/mL | 0.42 µg/mL (≈ 1.67 µM) | 100 µg/mL (≈ 398 µM) | 0.0023 µg/mL (≈ 0.00915 µM) | 0.1 µg/mL (≈ 0.398 µM) | – | – | – | – | – | 0.09 µg/mL (≈ 0.358 µM) |
